Activity calls are given as the source filed them. No cut-off for these calls is given here.
Legend:
RS4-11 [1] = experiment: Cytotoxicity against human RS4-11 cells assessed as reduction in cell viability measured after 48 hrs by MTS assay; type: functional, cell-based; conditions: RS4-11, 48 h
MOLT-4 = experiment: Cytotoxicity against human MOLT-4 cells assessed as reduction in cell viability measured after 48 hrs by MTS assay; type: functional, cell-based; conditions: MOLT-4, 48 h
[2] = molecular target: T1, von Hippel-Lindau disease tumor suppressor/Bcl-2-like protein 1 (Homo sapiens, UniProt Q07817+P40337); experiment: Binding affinity to Halo-tagged VHL/HiBiT-tagged BCL-XL (unknown origin) expressed in HEK293T cells assessed as ternary complex formation at up to 100000 nM measured after 6 hrs by NanoBRET assay; type: cell-based
Method in brief: (§1)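 NanoBRET in live HEK 293T cells. Cells were transfected with HaloTag-VHL (1 µg), HiBit-BCL-XL or HiBit-BCL-2 (10 ng) and LgBit (10 ng). After 24 h they were seeded at 2×10^4 per well in Opti-MEM with 4% FBS, with or without HaloTag 618 ligand, and held overnight. Serial compound doses were given for 6 h at 37 °C, then Nano-Glo substrate was added and mBRET ratios read. Mean ± s.e.m. of two experiments in triplicate.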
Target sequence in this assay (P40337 whole entry, looked up): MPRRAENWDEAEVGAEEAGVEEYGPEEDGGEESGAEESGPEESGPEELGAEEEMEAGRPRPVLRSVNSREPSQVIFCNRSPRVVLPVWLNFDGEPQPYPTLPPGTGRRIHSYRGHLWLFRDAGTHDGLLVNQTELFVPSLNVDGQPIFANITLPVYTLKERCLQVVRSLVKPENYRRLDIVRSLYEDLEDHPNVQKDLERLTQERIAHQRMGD
Target sequence in this assay (Q07817 whole entry, looked up): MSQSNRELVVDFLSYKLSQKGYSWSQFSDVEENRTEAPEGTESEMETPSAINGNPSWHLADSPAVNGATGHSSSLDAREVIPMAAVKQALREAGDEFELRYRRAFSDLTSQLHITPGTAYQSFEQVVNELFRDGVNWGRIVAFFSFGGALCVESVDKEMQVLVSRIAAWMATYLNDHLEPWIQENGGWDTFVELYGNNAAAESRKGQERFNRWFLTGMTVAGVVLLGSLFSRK

[3] = molecular target: T1, von Hippel-Lindau disease tumor suppressor/Bcl-2-like protein 1; experiment: Protac activity at VHL/BCL-XL in human RS4-11 cells assessed as decrease in BCL-XL protein level by densitometric analysis; type: cell-based
Method in brief: (§2)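 MOLT-4 or RS4;11 cells were treated at a range of concentrations for 16 h. BCL-XL was immunoblotted with β-actin loading control, and band densitometry was normalised to β-actin. Mean ± SD of three independent experiments in triplicate.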
Target sequence in this assay (Q07817 whole entry): as the sequence (Q07817 whole entry, looked up) above
Target sequence in this assay (P40337 whole entry): as the sequence (P40337 whole entry, looked up) above

Platelet = experiment: Cytotoxicity against platelets in human PRP assessed as reduction in cell viability measured after 48 hrs by MTS assay; type: cell-based
Method in brief: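 Washed human platelets from PRP were kept in HEPES Tyrode's buffer with 1 µM PGE1 and 0.2 units/mL apyrase at 2×10^8/mL.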

RS4-11 [4] = experiment: Cytotoxicity against human RS4-11 cells assessed as reduction in cell viability measured after 48 hrs in presence of VHL-032 by MTS assay; type: functional, cell-based; conditions: RS4-11, 48 h
Method in brief: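 RS4;11 cells were pretreated with 10 µM VHL-032, then exposed to compound for 48 h. Viability was read by MTS; three independent experiments in triplicate.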

[5] = molecular target: T2, von Hippel-Lindau disease tumor suppressor/Apoptosis regulator Bcl-2 (Homo sapiens) (UniProt P10415+P40337); experiment: Binding affinity to Halo-tagged VHL/HiBiT-tagged BCL-2 (unknown origin) expressed in HEK293T cells assessed as ternary complex formation at up to 100000 nM measured after 6 hrs by NanoBRET assay; type: cell-based; method in brief: as §1
T2 sequence (P10415 whole entry, looked up): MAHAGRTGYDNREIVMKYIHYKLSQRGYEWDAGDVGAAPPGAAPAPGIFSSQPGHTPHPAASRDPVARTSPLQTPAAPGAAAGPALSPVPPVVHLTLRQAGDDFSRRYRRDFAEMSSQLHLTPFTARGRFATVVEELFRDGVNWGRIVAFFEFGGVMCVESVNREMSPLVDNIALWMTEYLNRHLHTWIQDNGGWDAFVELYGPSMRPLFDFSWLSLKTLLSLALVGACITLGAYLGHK
T2 sequence (P40337 whole entry, looked up): as the sequence (P40337 whole entry, looked up) above

[6] = molecular target: T1, von Hippel-Lindau disease tumor suppressor/Bcl-2-like protein 1; experiment: Protac activity at VHL/BCL-XL in human MOLT-4 cells assessed as induction of BCL-XL degradation measured after 16 hrs by Western blot analysis; type: cell-based; method in brief: as §2
Target sequence in this assay (Q07817 whole entry): as the sequence (Q07817 whole entry, looked up) above
Target sequence in this assay (P40337 whole entry): as the sequence (P40337 whole entry, looked up) above

[7] = molecular target: T1, von Hippel-Lindau disease tumor suppressor/Bcl-2-like protein 1; experiment: Protac activity at VHL/BCL-XL in human MOLT-4 cells assessed as decrease in BCL-XL protein level by densitometric analysis; type: cell-based; method in brief: as §2
Target sequence in this assay (Q07817 whole entry): as the sequence (Q07817 whole entry, looked up) above
Target sequence in this assay (P40337 whole entry): as the sequence (P40337 whole entry, looked up) above

[8] = (§3) Binding affinity to C-terminal His-tagged human BCL-2 (1 to 211 residues) expressed in Escherichia coli/recombinant human VHL (54 to end residues) fused to human N-terminal GST-tagged elongin-C/elongin -B/N-terminal His-tagged CUL2/Rbx1 expressed in baculovirus infected Sf21 insect cells measured after 2 hrs by AlphaScreen assay
Method in brief: (§4)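 AlphaScreen displacement, run with or without VCB. Biotin-Bim (80 nM, for BCL-2) or biotin-Bad (16 nM, for BCL-XL) was combined with serially diluted compound and 6×His protein in 25 mM HEPES pH 7.5, 100 mM NaCl, 0.1% BSA, 0.005% Tween 20. Anti-His acceptor beads were added for 1 h at room temperature, then streptavidin donor beads for 30 min in the dark. Ki was fitted by one-site competitive model from peptide concentration and measured Kd values; reported as mean ± SD of at least two experiments in triplicate.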

[9] = as §3, with “cells assessed as ternary complex formation at up to 100000 nM” for “cells”, “30 mins” for “2 hrs”, “AlphaLISA” for “AlphaScreen”
Method in brief: (§5)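 Cell-free ternary complex AlphaLISA: 6×His-tagged BCL-XL, BCL-2 or MCL-1 (20 nM) mixed with serially diluted compound (4× dilution) and GST-VCB (20 nM) in 25 mM HEPES pH 7.5, 100 mM NaCl, 0.1% BSA, 0.005% Tween 20. After 30 min at room temperature, glutathione donor beads were added for 15 min, then anti-His acceptor beads for 45 min in the dark. Luminescence was plotted against log compound concentration.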

[10] = (§6) Binding affinity to human BCL-XL expressed in Escherichia coli/recombinant human VHL (54 to end residues) fused to human N-terminal GST-tagged elongin-C/elongin -B/N-terminal His-tagged CUL2/Rbx1 expressed in baculovirus infected Sf21 insect cells measured after 2 hrs by AlphaScreen assay; method in brief: as §4
[11] = as §6, with “cells assessed as ternary complex formation at up to 100000 nM” for “cells”, “30 mins” for “2 hrs”, “AlphaLISA” for “AlphaScreen”; method in brief: as §5
Bcl-2-like protein 1 = Bcl-2-like protein 1 (Homo sapiens, UniProt Q07817); experiment: Displacement of biotin-tagged LWAAQRYGRELRRMSDEFEGSFKGL from human BCL-XL expressed in Escherichia coli measured after 2 hrs by AlphaScreen assay
Bcl-2-like protein 1, sequence (Q07817 whole entry): as the sequence (Q07817 whole entry, looked up) above
Method in brief: (§7)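 AlphaScreen displacement, run with or without VCB. Anti-His acceptor beads were added for 1 h at room temperature, then streptavidin donor beads for 30 min in the dark. Ki was fitted by one-site competitive model from peptide concentration and measured Kd values; reported as mean ± SD of at least two experiments in triplicate.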

[12] = molecular target: Apoptosis regulator Bcl-2 (Homo sapiens, UniProt P10415); experiment: Displacement of biotin-tagged MRPEPATIAQELRRIGDEFNA from C-terminal His-tagged human BCL-2 (1` to 211 residues) expressed in Escherichia coli measured after 2 hrs by AlphaScreen assay; method in brief: as §7
Apoptosis regulator Bcl-2, sequence (P10415 whole entry): as the sequence (P10415 whole entry, looked up) above

[13] = molecular target: T1, von Hippel-Lindau disease tumor suppressor/Bcl-2-like protein 1; experiment: Binding affinity to VHL/ BCL-XL in human RS4-11 cells assessed as ternary complex formation at up to 300 nM measured after 12 hrs by immunoprecipitation assay; type: cell-based
Target sequence in this assay (P40337 whole entry, looked up): as the sequence (P40337 whole entry, looked up) above
Target sequence in this assay (Q07817 whole entry, looked up): as the sequence (Q07817 whole entry, looked up) above

[14] = molecular target: T1, von Hippel-Lindau disease tumor suppressor/Bcl-2-like protein 1; experiment: Binding affinity to VHL/ BCL-XL in human RS4-11 cells assessed as ternary complex formation at up to 300 nM measured after 12 hrs in presence of VHL-032 by immunoprecipitation assay; type: cell-based
Target sequence in this assay (P40337 whole entry, looked up): as the sequence (P40337 whole entry, looked up) above
Target sequence in this assay (Q07817 whole entry, looked up): as the sequence (Q07817 whole entry, looked up) above

[15] = molecular target: T1, von Hippel-Lindau disease tumor suppressor/Bcl-2-like protein 1; experiment: Protac activity at VHL/BCL-XL in human RS4-11 assessed as decrease in BCL-XL protein level at up to […] measured after 16 hrs by Western blot analysis; method in brief: as §2
Target sequence in this assay (P40337 whole entry, looked up): as the sequence (P40337 whole entry, looked up) above
Target sequence in this assay (Q07817 whole entry, looked up): as the sequence (Q07817 whole entry, looked up) above

[16] = molecular target: T2, von Hippel-Lindau disease tumor suppressor/Apoptosis regulator Bcl-2 (Homo sapiens); experiment: Binding affinity to VHL/BCL-2 in human RS4-11 cells assessed as ternary complex formation at up to 300 nM measured after 12 hrs in presence of VHL-032 by immunoprecipitation assay; type: cell-based
[17] = molecular target: T1, von Hippel-Lindau disease tumor suppressor/Bcl-2-like protein 1; experiment: Protac activity at VHL/BCL-XL in human MOLT-4 assessed as decrease in BCL-XL protein level at up to […] measured after 16 hrs by Western blot analysis; method in brief: as §2
Target sequence in this assay (P40337 whole entry, looked up): as the sequence (P40337 whole entry, looked up) above
Target sequence in this assay (Q07817 whole entry, looked up): as the sequence (Q07817 whole entry, looked up) above

[18] = molecular target: T2, von Hippel-Lindau disease tumor suppressor/Apoptosis regulator Bcl-2 (Homo sapiens); experiment: Binding affinity to VHL/BCL-2 in human RS4-11 cells assessed as ternary complex formation at up to 300 nM measured after 12 hrs by immunoprecipitation assay; type: cell-based

For `Cc1ncsc1-c1ccc([C@H](C)NC(=O)[C@@H]2C[C@@H](O)CN2C(=O)[C@@H](NC(=O)CCCCCCCCCC(=O)NCC2(C)CCC(c3ccc(Cl)cc3)=C(CN3CCN(c4ccc(C(=O)NS(=O)(=O)c5ccc(N[C@H](CCN6CCOCC6)CSc6ccccc6)c(S(=O)(=O)C(F)(F)F)c5)cc4)CC3)C2)C(C)(C)C)cc1` (some centres undefined), the IC50 (RS4-11 [1]) was 29.2 nM and the IC50 (MOLT-4) was 74.6 nM.

For `Cc1ncsc1-c1ccc([C@H](C)NC(=O)[C@@H]2C[C@@H](O)CN2C(=O)[C@@H](NC(=O)CCCCCCCCC(=O)NCC2(C)CCC(c3ccc(Cl)cc3)=C(CN3CCN(c4ccc(C(=O)NS(=O)(=O)c5ccc(N[C@H](CCN6CCOCC6)CSc6ccccc6)c(S(=O)(=O)C(F)(F)F)c5)cc4)CC3)C2)C(C)(C)C)cc1` (some centres undefined), the Activity [2] was “Active”, the DC50 [3] was 22.6 nM and the IC50 (RS4-11 [1]) was 23.3 nM. The IC50 (Platelet) was 2900 nM, the IC50 (MOLT-4) was 32.1 nM and the IC50 (RS4-11 [4]) was 481 nM. For the same compound, the Activity [5] was “Active”, the DC50 [6] was 27.2 nM and the DC50 [7] was 31.6 nM.

For `Cc1ncsc1-c1ccc([C@H](C)NC(=O)[C@@H]2C[C@@H](O)CN2C(=O)[C@@H](NC(=O)CCCCCCCCCCCC(=O)NCC2(C)CCC(c3ccc(Cl)cc3)=C(CN3CCN(c4ccc(C(=O)NS(=O)(=O)c5ccc(N[C@H](CCN6CCOCC6)CSc6ccccc6)c(S(=O)(=O)C(F)(F)F)c5)cc4)CC3)C2)C(C)(C)C)cc1` (some centres undefined), the IC50 (RS4-11 [1]) was 410 nM and the IC50 (MOLT-4) was 334 nM.

For `Cc1ncsc1-c1ccc([C@H](C)NC(=O)[C@@H]2C[C@@H](O)CN2C(=O)[C@@H](NC(=O)CCCCCCCCC(=O)NC[C@@]2(C)CCC(c3ccc(Cl)cc3)=C(CN3CCN(c4ccc(C(=O)NS(=O)(=O)c5ccc(N[C@H](CCN6CCOCC6)CSc6ccccc6)c(S(=O)(=O)C(F)(F)F)c5)cc4)CC3)C2)C(C)(C)C)cc1`, the Kd [8] was 0.55 nM, the Activity [9] was “Active” and the Activity [2] was “Active”. For the same compound, the DC50 [3] was 75.2 nM, the IC50 (RS4-11 [1]) was 418 nM and the Kd [10] was 0.64 nM. It also gave an IC50 (Platelet) of 9850 nM, an IC50 (MOLT-4) of 170 nM and an IC50 (RS4-11 [4]) of 1040 nM. For the same compound, the Activity [5] was “Active”, the Activity [11] was “Active” and the Ki (Bcl-2-like protein 1) was 2.75 nM. The DC50 [7] was 127 nM and the Kd [12] was 1.47 nM.

For `Cc1ncsc1-c1ccc([C@H](C)NC(=O)[C@@H]2C[C@H](O)CN2C(=O)[C@@H](NC(=O)CCCCCCCCC(=O)NC[C@]2(C)CCC(c3ccc(Cl)cc3)=C(CN3CCN(c4ccc(C(=O)NS(=O)(=O)c5ccc(N[C@H](CCN6CCOCC6)CSc6ccccc6)c(S(=O)(=O)C(F)(F)F)c5)cc4)CC3)C2)C(C)(C)C)cc1`, the Activity [2] was “inactive”, the Activity [13] was “Active” and the IC50 (RS4-11 [1]) was 328 nM. The IC50 (MOLT-4) was 821 nM, the Activity [14] was “inactive” and the Activity [5] was “inactive”. The Activity [15] was “inactive”, the Activity [16] was “inactive” and the Activity [17] was “inactive”.

For `Cc1ncsc1-c1ccc([C@H](C)NC(=O)[C@@H]2C[C@@H](O)CN2C(=O)[C@@H](NC(=O)CCCCCCCC(=O)NCC2(C)CCC(c3ccc(Cl)cc3)=C(CN3CCN(c4ccc(C(=O)NS(=O)(=O)c5ccc(N[C@H](CCN6CCOCC6)CSc6ccccc6)c(S(=O)(=O)C(F)(F)F)c5)cc4)CC3)C2)C(C)(C)C)cc1` (some centres undefined), the IC50 (RS4-11 [1]) was 43.7 nM and the IC50 (MOLT-4) was 125 nM.

Compound `Cc1ncsc1-c1ccc([C@H](C)NC(=O)[C@@H]2C[C@@H](O)CN2C(=O)[C@@H](NC(=O)CCCCCC(=O)NCC2(C)CCC(c3ccc(Cl)cc3)=C(CN3CCN(c4ccc(C(=O)NS(=O)(=O)c5ccc(N[C@H](CCN6CCOCC6)CSc6ccccc6)c(S(=O)(=O)C(F)(F)F)c5)cc4)CC3)C2)C(C)(C)C)cc1` (some centres undefined) has an IC50 (MOLT-4) of 307 nM.

With `CC1(C)CCC(c2ccc(Cl)cc2)=C(CN2CCN(c3ccc(C(=O)NS(=O)(=O)c4ccc(N[C@H](CCN5CCOCC5)CSc5ccccc5)c(S(=O)(=O)C(F)(F)F)c4)cc3)CC2)C1` [NAVITOCLAX] the Activity [13] was “Active”, the IC50 (Platelet) was 325 nM and the Activity [14] was “inactive”. The Activity [18] was “Active”.

With `Cc1ncsc1-c1ccc([C@H](C)NC(=O)[C@@H]2C[C@@H](O)CN2C(=O)[C@@H](NC(=O)CCCCCCC(=O)NCC2(C)CCC(c3ccc(Cl)cc3)=C(CN3CCN(c4ccc(C(=O)NS(=O)(=O)c5ccc(N[C@H](CCN6CCOCC6)CSc6ccccc6)c(S(=O)(=O)C(F)(F)F)c5)cc4)CC3)C2)C(C)(C)C)cc1` (some centres undefined) the IC50 (RS4-11 [1]) was 108 nM and the IC50 (MOLT-4) was 219 nM.

For `Cc1ncsc1-c1ccc([C@H](C)NC(=O)[C@@H]2C[C@@H](O)CN2C(=O)[C@@H](NC(=O)CCCCCCCCCCC(=O)NCC2(C)CCC(c3ccc(Cl)cc3)=C(CN3CCN(c4ccc(C(=O)NS(=O)(=O)c5ccc(N[C@H](CCN6CCOCC6)CSc6ccccc6)c(S(=O)(=O)C(F)(F)F)c5)cc4)CC3)C2)C(C)(C)C)cc1` (some centres undefined), the IC50 (RS4-11 [1]) was 96.3 nM and the IC50 (MOLT-4) was 112 nM.

For `Cc1ncsc1-c1ccc([C@H](C)NC(=O)[C@@H]2C[C@@H](O)CN2C(=O)[C@@H](NC(=O)CCCCC(=O)NCC2(C)CCC(c3ccc(Cl)cc3)=C(CN3CCN(c4ccc(C(=O)NS(=O)(=O)c5ccc(N[C@H](CCN6CCOCC6)CSc6ccccc6)c(S(=O)(=O)C(F)(F)F)c5)cc4)CC3)C2)C(C)(C)C)cc1` (some centres undefined), the IC50 (RS4-11 [1]) was 304 nM and the IC50 (MOLT-4) was 340 nM.
